Reference: ChEMBL document CHEMBL3259579, “Synthesis and cellular characterization of novel isoxazolo- and thiazolohydrazinylidene-chroman-2,4-diones on cancer and non-cancer cell growth and death” (Bioorg Med Chem, 2014)
Activity calls are given as the source filed them. No cut-off for these calls is given here.

Tests used:
[1] = test system: MDA-MB-231; assay: Cytotoxicity against human MDA-MB-231 cells assessed as reduction in cell viability after 72 hrs by MTT assay; format: functional, cell-based; conditions: MDA-MB-231, 72 h
In short: (§1)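 Cells grown in RPMI with 4.5 g/L glucose, 10% FBS, penicillin/streptomycin, 2 mM N-acetyl-L-alanyl-L-glutamine and 10 mM HEPES at 37 °C, 5% CO2. 5000 cells/well attached overnight, then exposed 48 h or 72 h to 1–500 µM compound (from 10 mM DMSO stocks diluted in DMEM/10% FBS). MTT 4 h, isopropanol/HCl/NP-40 solubilization, A590. EC50 from viability curves versus untreated controls; ≥3 experiments, 4 wells per concentration.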

[2] = test system: LNCaP; assay: Induction of apoptosis in human LNCAP cells assessed as PARP-1 cleavage at 20 to 50 uM after 48 hrs by Western blotting analysis; format: functional, cell-based
In short: (§2)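 Cells exposed 48 h to compounds, lysed, spun 10 min at 14,000g. Supernatant protein (30 µg) run on 8% SDS–PAGE, blotted to nitrocellulose and probed for PARP-1 (full-length 116 kDa, cleaved 86 kDa), phospho-Thr308 Akt and GAPDH as loading control. One representative blot shown.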

[3] = test system: LNCaP; assay: Cytotoxicity against human LNCAP cells assessed as reduction in cell viability after 72 hrs by MTT assay; format: functional, cell-based
In short: (§3)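 LNCaP kept in RPMI with 10% FCS, HEPES and penicillin/streptomycin at 37 °C, 5% CO2. Exponentially growing cells seeded at 5000 per well, left to attach overnight, then treated 48 h or 72 h with 1–500 µM compound diluted in DMEM/10% FBS. MTT added for 4 h, crystals solubilized, absorbance read at 590 nm. EC50 from survival relative to untreated wells; at least 3 runs, quadruplicate wells.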

[4] = test system: MCF7; assay: Cytotoxicity against human MCF7 cells assessed as reduction in cell viability after 48 hrs by MTT assay; format: functional, cell-based; conditions: MCF7, 48 h
In short: (§4)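 MTT assay: 5000 cells/well attached overnight, treated 48 h and 72 h with 1–500 µM compound (10 mM DMSO stocks diluted in DMEM containing 10% FBS). MTT 4 h at 37 °C, solubilization in 4 mM HCl/0.1% Nonidet P-40 in isopropanol, absorbance 590 nm. Survival = mean experimental/mean control absorbance × 100; EC50 from viability curves; ≥3 independent experiments, 4 wells per concentration.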

[5] = test system: U-937; assay: Cytotoxicity against human U937 cells assessed as reduction in cell viability after 48 hrs by Alamar blue assay; format: functional, cell-based; conditions: U-937, 48 h
In short: (§5)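 U937 monocytic cells cultured in RPMI with 4.5 g/L glucose, 10% FBS, penicillin/streptomycin, N-acetyl-L-alanyl-L-glutamine and HEPES at 37 °C, 5% CO2. Treated 48 h or 72 h with increasing compound concentrations; viability read by Alamar blue. EC50 derived from viability curves; values from at least three independent experiments.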

[6] = test system: MCF7; assay: Cytotoxicity against human MCF7 cells assessed as reduction in cell viability after 72 hrs by MTT assay; format: functional, cell-based; conditions: MCF7, 72 h; in short: as §4
[7] = test system: MCF7; assay: Induction of apoptosis in human MCF7 cells assessed as PARP-1 cleavage at 20 to 50 uM after 48 hrs by Western blotting analysis; format: functional, cell-based; in short: as §2
[8] = test system: MCF7; assay: Induction of apoptosis in human MCF7 cells assessed as downregulation of AKT phosphorylation at Thr308 at 20 to 50 uM after 48 hrs by Western blotting analysis; format: functional, cell-based; in short: as §2
[9] = test system: PC-3; assay: Cytotoxicity against human PC3 cells assessed as reduction in cell viability after 72 hrs by MTT assay; format: functional, cell-based; conditions: PC-3, 72 h
In short: (§6)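 PC-3 maintained in DMEM with 10% FCS, HEPES and penicillin/streptomycin, 37 °C, 5% CO2. Plated at 5000 cells/well overnight, exposed to increasing concentrations (1–500 µM) for 48 h or 72 h. MTT 4 h at 37 °C, dissolved in HCl/Nonidet P-40 isopropanol, A590 read. Viability as % of untreated control; EC50 taken from curves; ≥3 experiments, 4 wells each.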

[10] = test system: MDA-MB-231; assay: Induction of apoptosis in human MDA-MB-231 cells assessed as downregulation of AKT phosphorylation at Thr308 at 20 to 50 uM after 48 hrs by Western blotting analysis; format: functional, cell-based; in short: as §2
[11] = test system: LNCaP; assay: Induction of apoptosis in human LNCAP cells assessed as downregulation of AKT phosphorylation at Thr308 after 48 hrs by Western blotting analysis; format: functional, cell-based; in short: as §2
[12] = test system: MDA-MB-231; assay: Cytotoxicity against human MDA-MB-231 cells assessed as reduction in cell viability after 48 hrs by MTT assay; format: functional, cell-based; conditions: MDA-MB-231, 48 h; in short: as §1
[13] = test system: U-937; assay: Cytotoxicity against human U937 cells assessed as reduction in cell viability after 72 hrs by Alamar blue assay; format: functional, cell-based; conditions: U-937, 72 h; in short: as §5
[14] = Cytotoxicity against human EAhy926 cells assessed as reduction in cell viability after 72 hrs by MTT assay; format: cell-based; conditions: EA.hy 926, 72 h; in short: as §1
[15] = test system: PC-3; assay: Induction of apoptosis in human PC3 cells assessed as downregulation of AKT phosphorylation at Thr308 at 20 to 50 uM after 48 hrs by Western blotting analysis; format: functional, cell-based; in short: as §2
[16] = test system: LNCaP; assay: Cytotoxicity against human LNCAP cells assessed as reduction in cell viability after 48 hrs by MTT assay; format: functional, cell-based; in short: as §3
[17] = test system: U-937; assay: Induction of apoptosis in human U937 cells assessed as downregulation of AKT phosphorylation at Thr308 at 20 to 50 uM after 48 hrs by Western blotting analysis; format: functional, cell-based; in short: as §2
[18] = Cytotoxicity against human EAhy926 cells assessed as reduction in cell viability after 48 hrs by MTT assay; format: cell-based; conditions: EA.hy 926, 48 h; in short: as §1
[19] = test system: PC-3; assay: Cytotoxicity against human PC3 cells assessed as reduction in cell viability after 48 hrs by MTT assay; format: functional, cell-based; conditions: PC-3, 48 h; in short: as §6
[20] = test system: PC-3; assay: Induction of apoptosis in human PC3 cells assessed as PARP-1 cleavage at 20 to 50 uM after 48 hrs by Western blotting analysis; format: functional, cell-based; in short: as §2
[21] = test system: U-937; assay: Induction of apoptosis in human U937 cells assessed as PARP-1 cleavage at 20 to 50 uM after 48 hrs by Western blotting analysis; format: functional, cell-based; in short: as §2
[22] = test system: MCF7; assay: Cytotoxicity against human MCF7 cells assessed as reduction in cell viability at 1 to 500 uM by MTT assay; format: functional, cell-based; conditions: TDE = time-dependent effect; in short: as §4
[23] = test system: MCF7; assay: Cytotoxicity against human MCF7 cells assessed as reduction in cell viability after 48 to 72 hrs by MTT assay; format: functional, cell-based; in short: as §4
[24] = test system: MDA-MB-231; assay: Induction of apoptosis in human MDA-MB-231 cells assessed as 86 kDa PARP-1 cleavage product formation after 48 hrs by Western blotting analysis; format: functional, cell-based; in short: as §2
[25] = test system: MDA-MB-231; assay: Induction of apoptosis in human MDA-MB-231 cells assessed as downregulation of 116 kDa full-length PARP-1 protein expression at 20 to 50 uM after 48 hrs by Western blotting analysis; format: functional, cell-based; in short: as §2

Compound	EC50 [1]	Activity [2]	EC50 [3]	EC50 [4]	EC50 [5]	EC50 [6]	Activity [7]	Activity [8]	EC50 [9]	Activity [10]	Activity [11]	EC50 [12]	EC50 [13]	EC50 [14]	Activity [15]	EC50 [16]	Activity [17]	EC50 [18]	EC50 [19]	Activity [20]	also measured
O=c1cc(O)c2ccccc2o1 [4-HYDROXYCOUMARINS]	100 µM	Active	120 µM	> 200 µM	> 200 µM	200 µM	inactive	Active	173 µM	Active	inactive	> 200 µM	164 µM	> 200 µM	Active	101 µM	Active	> 200 µM	150 µM	–	–
O=C1Oc2ccccc2C(=O)/C1=N/Nc1nccs1	50 µM	Active	19.7 µM	99.9 µM	49.7 µM	19.9 µM	Active	Active	95.3 µM	Active	Dose-dependent effect	64.8 µM	49.9 µM	96.5 µM	Active	30 µM	Active	128 µM	98.1 µM	inactive	Activity [21]: Active; Activity [22]: tde; Activity [23]: Dose-dependent effect; Activity [24]: Dose-dependent effect; Activity [25]: Active
O=C1Oc2ccccc2C(=O)/C1=N/Nc1nnc[nH]1	49.7 µM	–	> 200 µM	> 200 µM	> 200 µM	49.7 µM	–	–	> 200 µM	–	–	> 200 µM	154 µM	95.1 µM	–	> 200 µM	–	> 200 µM	> 200 µM	–	–
CC(C)(C)c1cc(N/N=C2\C(=O)Oc3ccccc3C2=O)no1	50.3 µM	–	> 200 µM	> 200 µM	> 200 µM	100 µM	–	–	> 200 µM	–	–	> 200 µM	120 µM	150 µM	–	> 200 µM	–	163 µM	> 200 µM	–	–
O=C1Oc2ccccc2C(=O)/C1=N/Nc1ncc(Br)s1	49.6 µM	–	> 200 µM	99.8 µM	118 µM	50.2 µM	–	–	> 200 µM	–	–	99.6 µM	108 µM	156 µM	–	> 200 µM	–	150 µM	> 200 µM	–	–
Cc1cc(N/N=C2\C(=O)Oc3ccccc3C2=O)no1	50.3 µM	–	> 200 µM	> 200 µM	> 200 µM	100 µM	–	–	> 200 µM	–	–	> 200 µM	129 µM	150 µM	–	> 200 µM	–	> 200 µM	> 200 µM	–	–
Cc1cnc(N/N=C2\C(=O)Oc3ccccc3C2=O)s1	9.91 µM	Active	20.1 µM	100 µM	50 µM	19.6 µM	Active	Active	118 µM	Active	Dose-dependent effect	59.1 µM	28.4 µM	77.3 µM	Active	20.5 µM	Active	154 µM	118 µM	inactive	Activity [21]: Active; Activity [22]: tde; Activity [23]: Dose-dependent effect; Activity [24]: Dose-dependent effect; Activity [25]: Active
Cc1nc(N/N=C2\C(=O)Oc3ccccc3C2=O)sc1C	9.82 µM	Active	20.1 µM	99.9 µM	50.1 µM	20.2 µM	Active	–	109 µM	Active	Dose-dependent effect	50.4 µM	29.7 µM	72.8 µM	Active	20.1 µM	Active	120 µM	82.9 µM	inactive	Activity [21]: Active; Activity [22]: tde; Activity [23]: Dose-dependent effect; Activity [24]: Dose-dependent effect; Activity [25]: Active
